Measured values: ChEMBL document CHEMBL4261499, “Chiral disubstituted piperidinyl ureas: a class of dual diacylglycerol lipase-α and ABHD6 inhibitors” (Medchemcomm, 2017)
Activity calls are given as the source filed them. The calls are words filed in the database; no cut-off is given here.

Columns and labels:
Type in all cases: tissue-based
[1] = target: T1, Diacylglycerol lipase-alpha (Mus musculus) (UniProt Q6WQJ1); assay: Inhibition of MB064 labelling of DAGLalpha in mouse brain homogenates at 10 uM pretreated for 30 mins followed by MB064 addition and measured after 20 mins by activity based protein profiling assay relative to control
T1 sequence (whole entry): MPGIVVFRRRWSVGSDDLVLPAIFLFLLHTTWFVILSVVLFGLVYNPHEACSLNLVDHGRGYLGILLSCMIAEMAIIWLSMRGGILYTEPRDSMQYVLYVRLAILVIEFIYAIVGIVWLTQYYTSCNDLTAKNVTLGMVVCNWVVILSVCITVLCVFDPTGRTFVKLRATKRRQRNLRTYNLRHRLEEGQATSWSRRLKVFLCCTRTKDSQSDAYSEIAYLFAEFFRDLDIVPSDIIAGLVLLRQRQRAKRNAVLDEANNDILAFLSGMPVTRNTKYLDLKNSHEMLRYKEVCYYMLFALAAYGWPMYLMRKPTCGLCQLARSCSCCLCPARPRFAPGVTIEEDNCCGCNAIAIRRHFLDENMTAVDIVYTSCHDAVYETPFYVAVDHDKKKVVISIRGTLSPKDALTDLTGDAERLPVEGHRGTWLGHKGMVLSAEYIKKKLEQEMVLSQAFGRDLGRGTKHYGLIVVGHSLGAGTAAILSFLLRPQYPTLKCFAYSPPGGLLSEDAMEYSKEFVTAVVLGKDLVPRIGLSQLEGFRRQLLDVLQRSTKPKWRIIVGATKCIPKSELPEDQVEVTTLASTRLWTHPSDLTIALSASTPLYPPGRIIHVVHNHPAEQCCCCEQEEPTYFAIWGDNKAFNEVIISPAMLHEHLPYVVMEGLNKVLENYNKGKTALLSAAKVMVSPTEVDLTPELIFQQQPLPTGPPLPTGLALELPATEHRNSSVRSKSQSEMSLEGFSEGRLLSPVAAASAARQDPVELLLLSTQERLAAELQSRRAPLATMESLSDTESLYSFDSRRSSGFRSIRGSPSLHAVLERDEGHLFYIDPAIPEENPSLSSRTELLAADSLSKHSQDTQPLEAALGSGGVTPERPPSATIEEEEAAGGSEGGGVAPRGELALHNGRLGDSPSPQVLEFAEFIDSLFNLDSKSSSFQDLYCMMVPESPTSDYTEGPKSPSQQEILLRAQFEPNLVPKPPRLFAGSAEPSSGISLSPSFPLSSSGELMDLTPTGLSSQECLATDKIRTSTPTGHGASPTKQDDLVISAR
Method in brief: (§1)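 Mouse brain membrane proteome preincubated 30 min with inhibitor (10 μM), then labelled with MB064 probe (0.25 μM, 20 min). Readout by gel-based competitive ABPP. Band intensities corrected for protein loading per lane from Coomassie staining. Means ± SEM, n = 3.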

[2] = target: T2, Triacylglycerol hydrolase DDHD2 (Mus musculus) (UniProt Q80Y98); assay: Inhibition of MB064 labelling of DDHD2 in mouse brain homogenates at 10 uM pretreated for 30 mins followed by MB064 addition and measured after 20 mins by activity based protein profiling assay; method in brief: as §1
T2 sequence (whole entry): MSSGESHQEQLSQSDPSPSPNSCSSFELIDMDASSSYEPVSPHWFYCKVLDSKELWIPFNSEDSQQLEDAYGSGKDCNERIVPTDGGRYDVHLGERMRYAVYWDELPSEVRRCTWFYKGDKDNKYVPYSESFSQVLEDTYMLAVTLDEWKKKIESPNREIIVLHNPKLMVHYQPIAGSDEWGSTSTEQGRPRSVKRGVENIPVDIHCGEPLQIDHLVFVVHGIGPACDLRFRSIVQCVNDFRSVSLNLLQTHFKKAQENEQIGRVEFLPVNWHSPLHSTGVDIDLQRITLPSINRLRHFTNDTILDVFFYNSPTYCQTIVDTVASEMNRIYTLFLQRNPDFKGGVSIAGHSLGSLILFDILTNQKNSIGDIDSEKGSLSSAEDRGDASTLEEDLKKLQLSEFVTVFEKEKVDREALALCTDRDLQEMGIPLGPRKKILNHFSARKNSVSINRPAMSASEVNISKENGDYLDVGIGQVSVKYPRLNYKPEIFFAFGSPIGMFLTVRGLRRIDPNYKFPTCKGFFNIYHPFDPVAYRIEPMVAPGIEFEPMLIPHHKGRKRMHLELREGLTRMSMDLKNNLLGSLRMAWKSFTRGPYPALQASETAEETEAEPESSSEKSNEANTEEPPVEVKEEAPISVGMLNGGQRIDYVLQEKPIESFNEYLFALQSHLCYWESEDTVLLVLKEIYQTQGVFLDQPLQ

[3] = target: 1-acylglycerol-3-phosphate O-acyltransferase ABHD5 (Mus musculus) (UniProt Q9DBL9); assay: Inhibition of MB064 labelling of ABHD5 in mouse brain homogenates at 10 uM pretreated for 30 mins followed by MB064 addition and measured after 20 mins by activity based protein profiling assay; method in brief: as §1
1-acylglycerol-3-phosphate O-acyltransferase ABHD5 (Mus musculus), sequence (Q9DBL9 whole entry, looked up): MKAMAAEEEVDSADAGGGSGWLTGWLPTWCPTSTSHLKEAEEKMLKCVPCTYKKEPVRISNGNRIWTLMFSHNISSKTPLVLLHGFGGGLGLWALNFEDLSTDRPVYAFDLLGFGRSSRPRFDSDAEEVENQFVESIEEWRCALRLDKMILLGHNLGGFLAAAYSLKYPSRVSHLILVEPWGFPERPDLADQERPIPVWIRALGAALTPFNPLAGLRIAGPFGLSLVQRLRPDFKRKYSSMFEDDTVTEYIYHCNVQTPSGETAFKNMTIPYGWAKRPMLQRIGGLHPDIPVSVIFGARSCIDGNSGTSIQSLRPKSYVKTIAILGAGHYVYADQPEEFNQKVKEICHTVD

[4] = target: T3, Epoxide hydrolase 4 (Mus musculus) (UniProt Q6IE26); assay: Inhibition of MB064 labelling of ABHD7 in mouse brain homogenates at 10 uM pretreated for 30 mins followed by MB064 addition and measured after 20 mins by activity based protein profiling assay; method in brief: as §1
T3 sequence (whole entry): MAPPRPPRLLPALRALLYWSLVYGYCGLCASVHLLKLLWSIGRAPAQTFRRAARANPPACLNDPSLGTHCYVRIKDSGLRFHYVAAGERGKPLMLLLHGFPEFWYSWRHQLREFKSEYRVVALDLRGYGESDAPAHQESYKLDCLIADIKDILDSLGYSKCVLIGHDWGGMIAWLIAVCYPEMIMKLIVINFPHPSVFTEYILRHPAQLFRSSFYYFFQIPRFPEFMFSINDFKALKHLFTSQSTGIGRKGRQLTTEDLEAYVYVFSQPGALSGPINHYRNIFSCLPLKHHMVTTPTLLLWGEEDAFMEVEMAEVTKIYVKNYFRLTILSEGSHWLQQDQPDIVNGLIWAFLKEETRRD

Mus musculus = organism: Mus musculus; assay: Inhibition of FP-TAMRA labelling of FAAH in mouse brain homogenates at 10 uM pretreated for 30 mins followed by FP-TAMRA addition and measured after 20 mins by activity based protein profiling assay
Method in brief: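 Mouse brain membrane proteome (2 mg mL-1) preincubated 30 min at r.t. with inhibitor (10 μM) or DMSO vehicle, then labelled with TAMRA-FP, 500 nM final, 20 min at r.t. Reaction quenched with Laemmli sample buffer. Readout by gel-based competitive ABPP with Coomassie staining as loading control.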

Row | inhibition [1] [%] | inhibition [2] | inhibition [3] | inhibition [4] | Compound | inhibition (Mus musculus)
1 | 95 | Active | Active | Active | O=C(N1CCC=C[C@@H]1COCc1ccccc1)n1cc(-c2ccc([N+](=O)[O-])cc2)nn1 | Active
2 | 93 | Active | – | – | O=C(N1CCC=C[C@@H]1COCc1ccccc1)n1cc(-c2ccc(Oc3ccccc3)cc2)nn1 | –
3 | 93 | Active | – | – | O=C(N1CCC=C[C@@H]1COCc1ccccc1)n1cc(-c2ccc(Br)cc2)nn1 | –
4 | 96 | Active | – | – | O=C(N1CCCC[C@@H]1COCc1ccccc1)n1cc(-c2ccc(-c3ccccc3)cc2)nn1 | –
5 | 89 | Active | Active | Active | O=C(N1CCC=C[C@@H]1COCc1ccccc1)n1cc(-c2ccccc2)nn1 | Active
6 | 94 | Active | – | – | O=C(N1CCC=C[C@@H]1COCc1ccccc1)n1cc(-c2ccc(-c3ccccc3)cc2)nn1 | –
7 | 85 | Active | Active | Active | O=C(N1C[C@@H](O)C=C[C@@H]1COCc1ccccc1)n1cc(-c2ccc(-c3ccccc3)cc2)nn1 | Active
